ChEMBL document CHEMBL1933023, “Novel immunomodulators based on an oxazolin-2-one-4-carboxamide scaffold” (Bioorg Med Chem Lett, 2012)

Columns and labels:
[1] = biological target: T1, Sphingosine 1-phosphate receptor 1 (Homo sapiens, UniProt P21453); assay: Agonist activity at EGFP-tagged S1P1 receptor expressed in human […] cells assessed as receptor internalization in endosomes after 60 mins; assay type: functional, cell-based
Summary of the method: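 S1P1 Redistribution assay measuring agonist activity; EC50 values reported in μM.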

S1P1 receptor = assay: Therapeutic index, ratio of TC50 for HLF cells to EC50 for S1P1 receptor; assay type: cell-based; conditions: human, read-out: TI
Mus musculus [2] = assay: Immunosuppressant activity in po dosed Balb/C mouse assessed as decrease in circulating CD3+ T cells measured after 30 mins by flow cytometric analysis; assay type: functional, organism-based; conditions: T-cell
Summary of the method: (§1)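 Oral dosing of BALB/C mice at 0.1, 0.3, 1, 3 or 10 mg/kg. Peripheral blood CD3+ T cells were counted, and the result is expressed as percent decrease of CD3+ cells.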

[3] = Cytotoxicity against HLF cells; assay type: cell-based; conditions: human, read-out: TC50 (the source's name)
Summary of the method: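 Cytotoxicity was determined by the MTT method in HLF cells; TC50 values reported in μM.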

Mus musculus [4] = assay: Immunosuppressant activity in Balb/C mouse assessed as decrease in circulating CD3+ T cells at 3 mg/kg, po measured after 30 mins by flow cytometric analysis; assay type: functional, T-cell; design: scale not given: the % may be the effect or the level left; summary of the method: as §1
Mus musculus [5] = assay: Immunosuppressant activity in Balb/C mouse assessed as decrease in circulating CD3+ T cells at 10 mg/kg, po measured after 30 mins by flow cytometric analysis; assay type: functional, T-cell; design: scale not given: the % may be the effect or the level left; summary of the method: as §1
Mus musculus [6] = assay: Immunosuppressant activity in Balb/C mouse assessed as decrease in circulating CD3+ T cells at 0.3 mg/kg, po measured after 30 mins by flow cytometric analysis; assay type: functional, T-cell; design: scale not given: the % may be the effect or the level left; summary of the method: as §1
Mus musculus [7] = assay: Immunosuppressant activity in Balb/C mouse assessed as decrease in circulating CD3+ T cells at 1 mg/kg, po measured after 30 mins by flow cytometric analysis; assay type: functional, T-cell; design: scale not given: the % may be the effect or the level left; summary of the method: as §1
[8] = Ratio of TC50 for compound to FTY720 for HLF cells; assay type: ADME, cell-based; conditions: human
[9] = biological target: T1, Sphingosine 1-phosphate receptor 1; conditions: UOS2, 10 uM
[10] = biological target: T1, Sphingosine 1-phosphate receptor 1; conditions: UOS2, 3 uM
Mus musculus [11] = assay: Immunosuppressant activity in Balb/C mouse assessed as decrease in circulating CD3+ T cells at 0.1 mg/kg, po measured after 30 mins by flow cytometric analysis; assay type: functional, T-cell; design: scale not given: the % may be the effect or the level left; summary of the method: as §1
[12] = biological target: T2, Sphingosine 1-phosphate receptor 4 (Homo sapiens, UniProt O95977); assay: Agonist activity at human S1P4 expressed in CHO cells after 60 mins by [35S]GTPgammaS binding assay; assay type: functional, cell-based
T2 sequence (O95977 whole entry): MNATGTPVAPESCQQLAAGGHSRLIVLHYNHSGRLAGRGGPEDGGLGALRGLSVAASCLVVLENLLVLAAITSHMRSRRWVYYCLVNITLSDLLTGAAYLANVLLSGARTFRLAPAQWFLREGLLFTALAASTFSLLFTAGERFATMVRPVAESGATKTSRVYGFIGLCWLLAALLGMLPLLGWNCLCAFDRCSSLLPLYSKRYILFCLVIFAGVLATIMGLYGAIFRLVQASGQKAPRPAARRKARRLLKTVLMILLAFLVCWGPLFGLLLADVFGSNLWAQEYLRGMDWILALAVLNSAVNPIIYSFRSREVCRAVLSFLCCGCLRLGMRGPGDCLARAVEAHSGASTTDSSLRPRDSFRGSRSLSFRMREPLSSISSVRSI

T1 sequence (P21453 whole entry): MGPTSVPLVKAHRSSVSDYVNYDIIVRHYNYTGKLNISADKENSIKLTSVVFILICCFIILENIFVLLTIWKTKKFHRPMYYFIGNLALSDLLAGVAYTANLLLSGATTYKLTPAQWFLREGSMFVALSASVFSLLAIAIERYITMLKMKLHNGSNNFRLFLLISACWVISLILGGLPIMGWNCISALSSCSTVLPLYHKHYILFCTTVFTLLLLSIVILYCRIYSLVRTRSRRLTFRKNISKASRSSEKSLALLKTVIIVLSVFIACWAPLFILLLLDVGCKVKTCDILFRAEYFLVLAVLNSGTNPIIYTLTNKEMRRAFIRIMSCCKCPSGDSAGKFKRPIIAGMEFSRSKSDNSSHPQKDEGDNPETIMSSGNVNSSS

NC(=O)C1(CCc2ccc(OCc3ccccc3Cl)cc2)COC(=O)N1 (stereo unspecified)
EC50 ([1]; read-out: EC50): > 100 µM

Cc1ccccc1COc1ccc(CCC2(C(N)=O)COC(=O)N2)cc1 (stereo unspecified)
EC50 ([1]; uos2): Not Active

CCCCCCCCOc1ccc(CCC2(C(N)=O)COC(=O)N2)cc1 (stereo unspecified)
selectivity ratio (S1P1 receptor): 42.6 | Activity (Mus musculus [2]): Dose-dependent effect | CC50 [3]: 121 µM | EC50 ([1]; read-out: EC50): 2.84 µM | Activity (Mus musculus [4]): 53% | Activity (Mus musculus [5]): 84.3% | Activity (Mus musculus [6]): 1.7% | Activity (Mus musculus [7]): 20%

NC(=O)C1(CCc2ccc(OCc3ccc(Cl)cc3)cc2)COC(=O)N1 (stereo unspecified)
selectivity ratio (S1P1 receptor): 25.4 | CC50 [3]: 27.9 µM | selectivity ratio [8]: 8 | EC50 ([1]; read-out: EC50): 1.1 µM

NC(=O)C1(CCc2ccc(OCCCc3ccccc3)cc2)COC(=O)N1 (stereo unspecified)
selectivity ratio (S1P1 receptor): 7.28 | CC50 [3]: 26.4 µM | selectivity ratio [8]: 8 | EC50 ([1]; read-out: EC50): 3.63 µM

CCCCCCCCc1ccc(CCC(N)(CO)CO)cc1.Cl [FINGOLIMOD HYDROCHLORIDE]
Emax [9]: 54% | CC50 [3]: 3.15 µM | Activity (Mus musculus [4]): 80.7% | Activity (Mus musculus [5]): 86.6% | Emax [10]: 37% | Activity (Mus musculus [6]): 47.2% | Activity (Mus musculus [7]): 79% | Activity (Mus musculus [11]): 9.7%

CCCCCCCCc1ccc(CC[C@](N)(CO)COP(=O)(O)O)cc1 [FTY720-P]
IC50 [12]: 0.0022 µM

CC(C)(C)c1ccc(COc2ccc(CCC3(C(N)=O)COC(=O)N3)cc2)cc1 (stereo unspecified)
selectivity ratio (S1P1 receptor): 9.35 | CC50 [3]: 25.4 µM | selectivity ratio [8]: 8 | EC50 ([1]; read-out: EC50): 2.72 µM
